Legend:
[1] = Antiplatelet activity in pig platelet assessed as inhibition of platelet activating factor-induced aggregation measured for 5 mins by aggregometry (reference value: 52.30 +/- 1.78%); type: functional, cell-based; conditions: Sus scrofa
[2] = system: Rattus norvegicus; experiment: Antithrombotic activity in pentobarbital sodium anesthetized Wistar rat assessed as decrease in thrombus weight at 10 nmol/kg, po (reference value: 28.21=/-1.11 mg); type: functional
How it was run: (§1)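 Male Wistar rats (250–300 g) received test agents orally, dissolved in NS and kept on ice; NS served as the vehicle control. After 30 min, rats were anaesthetised with pentobarbital sodium (80.0 mg/kg, i.p.). The right carotid artery and left jugular vein were exposed and joined through a polyethylene tube holding a weighed 6 cm thread. Wet thrombus weight is reported as mean ± SD in mg.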

[3] = Antiplatelet activity in pig platelet assessed as inhibition of ADP-induced aggregation measured for 5 mins by aggregometry (reference value: 50.16 +/- 3.65%); type: functional, cell-based; conditions: Sus scrofa
[4] = Antiplatelet activity in pig platelet assessed as inhibition of arachidonic acid-induced aggregation measured for 5 mins by aggregometry (reference value: 49.62 +/- 2.90%); type: functional, cell-based; conditions: Sus scrofa
[5] = system: Rattus norvegicus; experiment: Antithrombotic activity in pentobarbital sodium anesthetized Wistar rat assessed as decrease in thrombus weight at 0.1 nmol/kg, po; type: functional; how it was run: as §1
[6] = system: Rattus norvegicus; experiment: Antithrombotic activity in pentobarbital sodium anesthetized Wistar rat assessed as decrease in thrombus weight at 1 nmol/kg, po; type: functional; how it was run: as §1
[7] = system: Rattus norvegicus; experiment: Antithrombotic activity in po dosed Wistar rat assessed as decrease in thrombus weight; type: functional, organism-based; how it was run: as §1
[8] = system: Rattus norvegicus; experiment: Antithrombotic activity in pentobarbital sodium anesthetized Wistar rat assessed as decrease in thrombus weight at 100 nmol/kg, po (reference value: 28.21=/-1.11 mg); type: functional; how it was run: as §1
[9] = Antiplatelet activity in pig platelet assessed as inhibition of ADP-induced aggregation at 1.7 mM measured for 5 mins by aggregometry; type: functional, Sus scrofa; parameters: scale not given: the % may be the effect or the level left
[10] = Antiplatelet activity in pig platelet assessed as inhibition of arachidonic acid-induced aggregation at 1.7 mM measured for 5 mins by aggregometry; type: functional, Sus scrofa; parameters: scale not given: the % may be the effect or the level left
[11] = Antiplatelet activity in pig platelet assessed as inhibition of platelet activating factor-induced aggregation at 1.7 mM measured for 5 mins by aggregometry; type: functional, Sus scrofa; parameters: scale not given: the % may be the effect or the level left
[12] = system: Rattus norvegicus; experiment: Antithrombotic activity in pentobarbital sodium anesthetized Wistar rat assessed as thrombus weight at 160 umol/kg, po (reference value: 28.21=/-1.11 mg); type: functional; how it was run: as §1

IC50 [1]	IC50 [3]	IC50 [4]	SMILES	Activity [2]	also measured
1.4 µM	51.1 µM	2.4 µM	CC[C@H](C)[C@H](N)C(=O)NNC(=O)[C@@H]1Cc2c([nH]c3ccccc23)[C@H](C)N1	20.62 mg	
348 µM	722 µM	20.7 µM	C[C@@H]1N[C@H](C(=O)NNC(=O)CN)Cc2c1[nH]c1ccccc21	23.74 mg	
109 µM	307 µM	7.1 µM	C[C@@H]1N[C@H](C(=O)NNC(=O)[C@@H](N)Cc2ccccc2)Cc2c1[nH]c1ccccc21	21 mg	
50 µM	156 µM	3.7 µM	CC(C)[C@H](N)C(=O)NNC(=O)[C@@H]1Cc2c([nH]c3ccccc23)[C@H](C)N1	24.01 mg	
52.9 µM	417 µM	21.7 µM	CSCC[C@H](N)C(=O)NNC(=O)[C@@H]1Cc2c([nH]c3ccccc23)[C@H](C)N1	18.55 mg	
134 µM	166 µM	20.6 µM	C[C@@H]1N[C@H](C(=O)NNC(=O)[C@@H]2CCCN2)Cc2c1[nH]c1ccccc21	20.39 mg	
507 µM	609 µM	19.7 µM	C[C@@H]1N[C@H](C(=O)NNC(=O)[C@@H](N)CC(N)=O)Cc2c1[nH]c1ccccc21	20.42 mg	
1.2 µM	31.6 µM	3.2 µM	CC(C)C[C@H](N)C(=O)NNC(=O)[C@@H]1Cc2c([nH]c3ccccc23)[C@H](C)N1	21.06 mg	

Continued, compound first:

SMILES	IC50 [1]	IC50 [3]	IC50 [4]	Activity [2]	also measured
C[C@@H]1N[C@H](C(=O)NNC(=O)[C@@H](N)[C@@H](C)O)Cc2c1[nH]c1ccccc21	31.9 µM	531 µM	4.7 µM	18.67 mg	Activity [5]: 27.22 mg; Activity [6]: 22.77 mg; Activity [7]: Dose-dependent effect
C[C@@H]1N[C@H](C(=O)NNC(=O)[C@@H](N)CO)Cc2c1[nH]c1ccccc21	119 µM	276 µM	19.9 µM	19.04 mg	
C[C@@H]1N[C@H](C(=O)NN)Cc2c1[nH]c1ccccc21	111 µM	611 µM	21.5 µM		Activity [8]: 21.23 mg
C[C@@H]1N[C@H](C(=O)NNC(=O)[C@@H](N)CCCCN)Cc2c1[nH]c1ccccc21	106 µM	321 µM	3.4 µM	18.97 mg	
C[C@@H]1N[C@H](C(=O)NNC(=O)[C@@H](N)CCC(=O)OCc2ccccc2)Cc2c1[nH]c1ccccc21	362 µM	524 µM	6.3 µM	21.36 mg	
C[C@@H]1N[C@H](C(=O)NNC(=O)[C@@H](N)Cc2c[nH]c3ccccc23)Cc2c1[nH]c1ccccc21	4.3 µM	21.7 µM	0.6 µM	18.87 mg	
C[C@@H]1N[C@H](C(=O)NNC(=O)[C@@H](N)Cc2cnc[nH]2)Cc2c1[nH]c1ccccc21	7.7 µM	94.6 µM	4.8 µM	19.75 mg	
CC(=O)Oc1ccccc1C(=O)O [ASPIRIN]					Activity [9]: 31.14%; Activity [10]: 34.5%; Activity [11]: 33.22%; Activity [12]: 18.24 mg
C[C@@H]1N[C@H](C(=O)NNC(=O)[C@@H](N)CCC(N)=O)Cc2c1[nH]c1ccccc21	267 µM	598 µM	18.5 µM	21.01 mg	
C[C@@H]1N[C@H](C(=O)NNC(=O)[C@@H](N)Cc2ccc(O)cc2)Cc2c1[nH]c1ccccc21	12.7 µM	152 µM	13 µM	20.24 mg	
C[C@@H]1N[C@H](C(=O)NNC(=O)[C@@H](N)CC(=O)OCc2ccccc2)Cc2c1[nH]c1ccccc21	196 µM	117 µM	5.2 µM	19.65 mg	
C[C@H](N)C(=O)NNC(=O)[C@@H]1Cc2c([nH]c3ccccc23)[C@H](C)N1	162 µM	118 µM	20 µM	20.06 mg	
